Experimental data as given in ChEMBL document CHEMBL1157688, “Novel tumor-targeted RGD peptide-camptothecin conjugates: synthesis and biological evaluation” (Bioorg Med Chem, 2010).

How the values were obtained:
Integrin alpha-V/beta-5 [1] = biological target: T1, Integrin alpha-V/beta-5 (Homo sapiens, UniProt P06756+P18084); assay: Displacement of [125I]echistatin from integrin alphaVbeta5 receptor after 3 hrs by gamma counting; format: protein-complex assay
Target sequence in this assay (P06756 31-889 limits assumed): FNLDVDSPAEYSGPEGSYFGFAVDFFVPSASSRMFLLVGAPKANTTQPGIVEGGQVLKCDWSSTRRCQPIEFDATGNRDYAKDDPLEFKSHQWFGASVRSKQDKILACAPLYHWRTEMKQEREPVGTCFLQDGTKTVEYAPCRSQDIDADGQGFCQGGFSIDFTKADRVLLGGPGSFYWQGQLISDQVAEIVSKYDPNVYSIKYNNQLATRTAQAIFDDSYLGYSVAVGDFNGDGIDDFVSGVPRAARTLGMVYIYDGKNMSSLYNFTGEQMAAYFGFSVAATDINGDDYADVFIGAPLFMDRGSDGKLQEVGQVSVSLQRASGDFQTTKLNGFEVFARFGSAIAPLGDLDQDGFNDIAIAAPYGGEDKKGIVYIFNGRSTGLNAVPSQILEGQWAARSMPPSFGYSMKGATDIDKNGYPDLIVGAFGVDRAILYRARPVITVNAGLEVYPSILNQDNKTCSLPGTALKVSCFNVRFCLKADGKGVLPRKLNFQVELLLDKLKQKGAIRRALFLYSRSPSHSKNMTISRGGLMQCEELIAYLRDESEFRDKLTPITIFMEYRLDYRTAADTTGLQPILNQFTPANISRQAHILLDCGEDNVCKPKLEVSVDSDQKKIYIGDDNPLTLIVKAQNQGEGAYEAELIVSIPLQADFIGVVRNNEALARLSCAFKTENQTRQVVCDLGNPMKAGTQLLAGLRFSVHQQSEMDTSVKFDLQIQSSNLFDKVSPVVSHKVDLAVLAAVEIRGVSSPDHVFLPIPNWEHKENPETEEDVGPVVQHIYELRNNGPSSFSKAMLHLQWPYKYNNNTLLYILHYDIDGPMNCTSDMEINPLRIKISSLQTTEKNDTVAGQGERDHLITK
Target sequence in this assay (P06756 891-1048 limits assumed): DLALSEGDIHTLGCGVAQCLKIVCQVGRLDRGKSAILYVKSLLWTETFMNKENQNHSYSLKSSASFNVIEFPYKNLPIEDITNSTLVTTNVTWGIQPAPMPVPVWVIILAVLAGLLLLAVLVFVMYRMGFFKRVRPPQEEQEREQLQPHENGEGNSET
Target sequence in this assay (P18084 24-799 limits assumed): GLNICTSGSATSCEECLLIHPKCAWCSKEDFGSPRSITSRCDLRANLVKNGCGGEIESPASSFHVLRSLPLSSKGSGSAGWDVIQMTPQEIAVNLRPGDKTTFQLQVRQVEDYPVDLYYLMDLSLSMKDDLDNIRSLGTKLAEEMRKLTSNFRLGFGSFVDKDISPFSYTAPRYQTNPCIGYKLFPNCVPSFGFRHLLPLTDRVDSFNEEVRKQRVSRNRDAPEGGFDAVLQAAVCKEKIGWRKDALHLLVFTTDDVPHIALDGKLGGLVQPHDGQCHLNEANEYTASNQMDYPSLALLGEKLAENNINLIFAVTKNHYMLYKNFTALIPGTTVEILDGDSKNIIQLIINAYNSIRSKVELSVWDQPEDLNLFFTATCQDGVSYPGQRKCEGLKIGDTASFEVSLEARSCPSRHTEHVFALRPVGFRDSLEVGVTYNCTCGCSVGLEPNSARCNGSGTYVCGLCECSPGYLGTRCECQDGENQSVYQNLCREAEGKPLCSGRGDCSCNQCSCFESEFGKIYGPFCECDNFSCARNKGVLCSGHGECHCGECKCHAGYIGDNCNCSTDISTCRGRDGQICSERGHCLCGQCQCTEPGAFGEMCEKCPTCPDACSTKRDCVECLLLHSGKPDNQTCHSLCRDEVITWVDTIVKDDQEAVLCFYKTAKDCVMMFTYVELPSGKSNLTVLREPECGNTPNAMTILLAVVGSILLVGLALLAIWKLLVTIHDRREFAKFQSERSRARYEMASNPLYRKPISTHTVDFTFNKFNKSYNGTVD

[2] = Chemical stability assessed as half life at 100 uM at pH 7.4 by HPLC analysis; format: physicochemical; details: buffer
Method in brief: (§1)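 Compounds were dissolved in DMSO and diluted to 100 (final, 1% DMSO) in phosphate buffer for pH 7.4 or acetate buffer for pH 5.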

Integrin alpha-V/beta-5 [3] = biological target: T1, Integrin alpha-V/beta-5; assay: Inhibition of integrin alphaVbeta5 receptor-mediated adhesion of human A2780 cells to vitronectin after 1 hr by toluidine blue staining; format: cell-based
Method in brief: (§2)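 Wells were coated 2 h at room temperature with human vitronectin and blocked 1 h with 1% BSA. Tumor cells in serum-free medium with 1% BSA were plated with compounds at 0.1 to 100 and incubated 1 h. Cells were washed with PBS, fixed 10 min in 4% paraformaldehyde and stained 10 min with 1% toluidine blue.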
Target sequence in this assay (P06756 31-889 limits assumed): as the sequence (P06756 31-889 limits assumed) above
Target sequence in this assay (P06756 891-1048 limits assumed): as the sequence (P06756 891-1048 limits assumed) above
Target sequence in this assay (P18084 24-799 limits assumed): as the sequence (P18084 24-799 limits assumed) above

A2780 = assay: Cytotoxicity against human A2780 cells after 72 hrs by sulforhodamine B assay; format: functional, cell-based; details: A2780, 72 h
Method in brief: (§3)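 Tumor cells were seeded in 96-well plates and exposed the next day to a range of drug concentrations for 72 h. Surviving cells were quantified by sulforhodamine B staining, and IC50 ± SD was derived by curve fitting.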

Integrin alpha-V/beta-3 [4] = biological target: T2, Integrin alpha-V/beta-3 (Homo sapiens, UniProt P05106+P06756); assay: Displacement of [125I]echistatin from integrin alphaVbeta3 receptor after 3 hrs by gamma counting; format: protein-complex assay; details: read-out: IC50
Target sequence in this assay (P05106 27-788 limits assumed): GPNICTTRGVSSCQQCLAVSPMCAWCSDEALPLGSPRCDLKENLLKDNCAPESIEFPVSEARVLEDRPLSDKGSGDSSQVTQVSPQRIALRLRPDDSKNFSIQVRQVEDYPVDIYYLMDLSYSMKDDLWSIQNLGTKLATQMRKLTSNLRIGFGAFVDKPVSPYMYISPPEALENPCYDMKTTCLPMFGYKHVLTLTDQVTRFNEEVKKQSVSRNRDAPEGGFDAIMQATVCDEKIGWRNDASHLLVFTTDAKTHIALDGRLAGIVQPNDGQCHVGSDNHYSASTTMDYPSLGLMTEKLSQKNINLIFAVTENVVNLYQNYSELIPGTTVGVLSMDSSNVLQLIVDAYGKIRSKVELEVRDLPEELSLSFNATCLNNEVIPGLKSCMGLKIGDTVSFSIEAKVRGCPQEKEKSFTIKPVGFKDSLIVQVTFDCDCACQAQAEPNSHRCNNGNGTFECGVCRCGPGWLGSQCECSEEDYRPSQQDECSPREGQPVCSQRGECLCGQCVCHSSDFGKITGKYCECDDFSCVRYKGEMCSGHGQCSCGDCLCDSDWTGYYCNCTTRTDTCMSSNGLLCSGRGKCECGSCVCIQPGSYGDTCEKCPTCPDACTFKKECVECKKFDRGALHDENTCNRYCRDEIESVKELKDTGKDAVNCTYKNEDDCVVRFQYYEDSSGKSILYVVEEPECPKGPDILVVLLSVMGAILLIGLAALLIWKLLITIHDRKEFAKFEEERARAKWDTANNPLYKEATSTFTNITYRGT
Target sequence in this assay (P06756 31-889 limits assumed): as the sequence (P06756 31-889 limits assumed) above
Target sequence in this assay (P06756 891-1048 limits assumed): as the sequence (P06756 891-1048 limits assumed) above

PC-3 = assay: Cytotoxicity against human PC3 cells after 72 hrs by sulforhodamine B assay; format: functional, cell-based; details: PC-3, 72 h; method in brief: as §3
[5] = Chemical stability assessed as half life at 100 uM at pH 5 by HPLC analysis; format: physicochemical; details: buffer; method in brief: as §1
Integrin alpha-V = Integrin alpha-V (Homo sapiens, UniProt P06756); assay: Binding affinity to integrin alphaV receptor in human PC3 cells; format: cell-based; details: PC-3
Sequence of Integrin alpha-V (P06756 31-889 limits assumed): as the sequence (P06756 31-889 limits assumed) above
Sequence of Integrin alpha-V (P06756 891-1048 limits assumed): as the sequence (P06756 891-1048 limits assumed) above
Method in brief: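 Tumor cells in serum-free medium with 1% BSA were plated for 1 h on wells precoated with 5 µg/ml human vitronectin and blocked with 1% BSA. Compounds were tested at 0.1–100 µM. Adherent cells were fixed with 4% paraformaldehyde, stained with 1% toluidine blue, solubilized in 1% SDS and read by absorbance. IC50 ± SD from curve fitting.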

Integrin alpha-V/beta-5 [6] = biological target: T1, Integrin alpha-V/beta-5; assay: Binding affinity to integrin alphaVbeta5 receptor in human A498 cells; format: cell-based
A498 = assay: Cytotoxicity against human A498 cells after 72 hrs by sulforhodamine B assay; format: functional, cell-based; details: A498, 72 h; method in brief: as §3
Integrin alpha-V/beta-3 [7] = biological target: T2, Integrin alpha-V/beta-3; assay: Inhibition of integrin alphaVbeta3 receptor-mediated adhesion of human A498 cells to vitronectin after 1 hr by toluidine blue staining; format: cell-based; method in brief: as §2
Target sequence in this assay (P05106 27-788 limits assumed): as the sequence (P05106 27-788 limits assumed) above
Target sequence in this assay (P06756 31-889 limits assumed): as the sequence (P06756 31-889 limits assumed) above
Target sequence in this assay (P06756 891-1048 limits assumed): as the sequence (P06756 891-1048 limits assumed) above

Integrin alpha-V/beta-5 [8] = biological target: T1, Integrin alpha-V/beta-5; assay: Binding affinity to integrin alphaVbeta5 receptor in human A2780 cells; format: cell-based
Integrin alpha-V/beta-5 [9] = biological target: T1, Integrin alpha-V/beta-5; assay: Inhibition of integrin alphaVbeta5 receptor-mediated adhesion of human A498 cells to vitronectin after 1 hr by toluidine blue staining; format: cell-based; method in brief: as §2
Target sequence in this assay (P06756 31-889 limits assumed): as the sequence (P06756 31-889 limits assumed) above
Target sequence in this assay (P06756 891-1048 limits assumed): as the sequence (P06756 891-1048 limits assumed) above
Target sequence in this assay (P18084 24-799 limits assumed): as the sequence (P18084 24-799 limits assumed) above

Integrin alpha-V/beta-3 [10] = biological target: T2, Integrin alpha-V/beta-3; assay: Binding affinity to integrin alphaVbeta3 receptor in human A498 cells; format: cell-based

Row | SMILES | IC50 (Integrin alpha-V/beta-5 [1]) | half-life at 100 µM [2] | IC50 (Integrin alpha-V/beta-5 [3]) | IC50 (A2780) | IC50 (Integrin alpha-V/beta-3 [4]) | IC50 (PC-3) | half-life at 100 µM [5] | Activity (Integrin alpha-V) | Activity (Integrin alpha-V/beta-5 [6]) | IC50 (A498) | IC50 (Integrin alpha-V/beta-3 [7]) | Activity (Integrin alpha-V/beta-5 [8]) | IC50 (Integrin alpha-V/beta-5 [9]) | Activity (Integrin alpha-V/beta-3 [10])
1 | CC[C@@]1(O)C(=O)OCc2c1cc1n(c2=O)Cc2c-1nc1ccccc1c2CC/C=N/NC(=O)COCCOCCOCC(=O)NCc1ccc(C[C@@H]2NC(=O)[C@@H](Cc3ccccc3)NC(=O)[C@H](CC(=O)O)NC(=O)CNC(=O)[C@H](CCCNC(=N)N)NC2=O)cc1 | 0.0229 µM | 5.8 h | 12.9 µM | 0.017 µM | 0.00601 µM | 0.42 µM | < 0.0333 h | – | – | – | – | – | – | –
2 | CC[C@@]1(O)C(=O)OCc2c1cc1n(c2=O)Cc2c-1nc1ccccc1c2C=O | – | – | – | 0.003 µM | – | 0.13 µM | – | – | – | – | – | – | – | –
3 | N=C(N)NCCC[C@@H]1NC(=O)[C@H](c2ccc(CNC(=O)COCCOCCOCC(=O)NN)cc2)NC(=O)[C@@H](Cc2ccccc2)NC(=O)[C@H](CC(=O)O)NC(=O)CNC1=O | 0.00065 µM | – | 11.8 µM | > 1000 µM | 0.0038 µM | > 1000 µM | – | – | – | – | – | – | – | –
4 | N=C(N)NCCC[C@@H]1NC(=O)[C@H](c2ccc(CNC(=O)COCCOCCOCC(=O)O)cc2)NC(=O)[C@@H](Cc2ccccc2)NC(=O)[C@H](CC(=O)O)NC(=O)CNC1=O | 0.00035 µM | – | 12.3 µM | > 1000 µM | 0.004 µM | > 1000 µM | – | Dose-dependent effect | Dose-dependent effect | > 1000 µM | 10.7 µM | Dose-dependent effect | 10.7 µM | Dose-dependent effect
5 | N=C(N)NCCC[C@@H]1NC(=O)[C@H](CCCC(=O)O)NC(=O)[C@@H](Cc2ccccc2)NC(=O)[C@H](CC(=O)O)NC(=O)CNC1=O | – | – | – | > 1000 µM | – | > 1000 µM | – | Dose-dependent effect | Dose-dependent effect | > 1000 µM | – | Dose-dependent effect | – | Dose-dependent effect
6 | CC[C@@]1(O)C(=O)OCc2c1cc1n(c2=O)Cc2c-1nc1ccccc1c2/C=N/NC(=O)COCCOCCOCC(=O)NCc1ccc(C[C@@H]2NC(=O)[C@@H](Cc3ccccc3)NC(=O)[C@H](CC(=O)O)NC(=O)CNC(=O)[C@H](CCCNC(=N)N)NC2=O)cc1 | 0.0599 µM | 6 h | 6.7 µM | 0.09 µM | 0.0117 µM | 0.22 µM | 25 h | – | – | – | – | – | – | –
